This note sets out measurements from ChEMBL document CHEMBL2146466, “Evaluation of dimerization-inhibitory activities of cyclic peptides containing a β-hairpin loop sequence of the EGF receptor” (2012).

SMILES strings stand for the structures. Active and inactive are the calls of the source. The rule behind the calls is not given here. Where a SMILES comes first, the peptide text is derived from it.

Epidermal growth factor receptor (Homo sapiens), sequence (P00533 whole entry): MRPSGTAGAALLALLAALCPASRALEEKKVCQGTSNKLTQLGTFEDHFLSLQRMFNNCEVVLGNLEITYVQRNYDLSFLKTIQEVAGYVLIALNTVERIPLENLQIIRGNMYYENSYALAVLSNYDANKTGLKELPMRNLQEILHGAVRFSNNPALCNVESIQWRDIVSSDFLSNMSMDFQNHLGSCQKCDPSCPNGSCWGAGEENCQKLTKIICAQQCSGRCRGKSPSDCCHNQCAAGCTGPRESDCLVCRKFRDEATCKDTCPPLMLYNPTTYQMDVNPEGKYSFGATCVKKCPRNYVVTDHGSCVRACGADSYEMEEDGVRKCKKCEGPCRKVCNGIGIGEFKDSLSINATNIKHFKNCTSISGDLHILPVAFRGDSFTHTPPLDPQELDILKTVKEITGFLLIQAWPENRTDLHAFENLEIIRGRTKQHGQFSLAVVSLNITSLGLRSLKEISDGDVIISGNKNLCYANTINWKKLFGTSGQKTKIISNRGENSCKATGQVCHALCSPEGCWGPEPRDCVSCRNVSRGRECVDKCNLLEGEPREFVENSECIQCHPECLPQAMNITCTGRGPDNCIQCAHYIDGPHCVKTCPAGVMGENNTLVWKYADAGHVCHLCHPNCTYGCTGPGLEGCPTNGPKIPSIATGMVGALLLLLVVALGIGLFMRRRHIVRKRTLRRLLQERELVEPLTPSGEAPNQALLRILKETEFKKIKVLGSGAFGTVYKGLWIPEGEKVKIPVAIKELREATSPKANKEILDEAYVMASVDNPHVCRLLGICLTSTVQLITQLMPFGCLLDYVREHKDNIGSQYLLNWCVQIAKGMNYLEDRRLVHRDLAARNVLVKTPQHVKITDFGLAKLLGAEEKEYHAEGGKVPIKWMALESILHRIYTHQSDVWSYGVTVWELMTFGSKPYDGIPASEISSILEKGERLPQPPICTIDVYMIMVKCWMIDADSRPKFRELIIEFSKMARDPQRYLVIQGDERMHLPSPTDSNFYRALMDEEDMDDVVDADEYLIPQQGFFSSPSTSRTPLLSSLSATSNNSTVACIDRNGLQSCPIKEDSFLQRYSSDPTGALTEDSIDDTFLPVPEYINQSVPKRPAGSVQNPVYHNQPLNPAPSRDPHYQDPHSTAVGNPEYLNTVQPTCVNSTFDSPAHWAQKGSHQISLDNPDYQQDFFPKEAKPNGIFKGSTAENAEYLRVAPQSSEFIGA

One assay concerns the target Epidermal growth factor receptor (Homo sapiens) (UniProt P00533). The assay is described as follows: Human recombinant EGF receptor dimer amount expressed in A431 cells at 10 uM after 10 mins by immunoblotting analysis relative to control. The following applies: A-431.
For `CSCC[C@@H]1NC(=O)[C@H](CCC(N)=O)NC(=O)[C@H](Cc2ccc(O)cc2)NC(=O)[C@H]([C@@H](C)O)NC(=O)[C@H]([C@@H](C)O)NC(=O)[C@@H]2CCCN2C(=O)[C@H](CC(N)=O)NC(=O)[C@H](Cc2ccc(O)cc2)NC(=O)[C@H](CC(C)C)NC(=O)[C@@H](N)CSSC[C@@H](C(=O)O)NC1=O` (HELM PEPTIDE1{C.L.Y.N.P.T.T.Y.Q.M.C}$PEPTIDE1,PEPTIDE1,1:R3-11:R3$$$V2.0), the residual activity came out at 80%.

Take `CSCC[C@@H]1NC(=O)[C@H](CCC(N)=O)NC(=O)[C@H](Cc2ccc(O)cc2)NC(=O)[C@H]([C@@H](C)O)NC(=O)[C@H]([C@@H](C)O)NC(=O)[C@@H]2CCCN2C(=O)[C@H](CC(N)=O)NC(=O)[C@H](Cc2ccc(O)cc2)NC(=O)[C@H](CC(C)C)NC(=O)[C@@H](N)CSSC[C@@H](C(=O)O)NC(=O)[C@H](CC(=O)O)NC1=O` (HELM PEPTIDE1{C.L.Y.N.P.T.T.Y.Q.M.D.C}$PEPTIDE1,PEPTIDE1,1:R3-12:R3$$$V2.0): the residual activity came to 80%.

Turning to `C[C@@H]1NC(=O)[C@H](CCC(N)=O)NC(=O)[C@H](Cc2ccc(O)cc2)NC(=O)[C@H]([C@@H](C)O)NC(=O)[C@H]([C@@H](C)O)NC(=O)[C@@H]2CCCN2C(=O)[C@H](CC(N)=O)NC(=O)[C@H](Cc2ccc(O)cc2)NC(=O)[C@@H](N)CSSC[C@@H](C(=O)O)NC1=O` (HELM PEPTIDE1{C.Y.N.P.T.T.Y.Q.A.C}$PEPTIDE1,PEPTIDE1,1:R3-10:R3$$$V2.0), the residual activity was 73%.

As for `CC(C)C[C@@H]1NC(=O)[C@H](CCC(N)=O)NC(=O)[C@H](Cc2ccc(O)cc2)NC(=O)[C@H]([C@@H](C)O)NC(=O)[C@H]([C@@H](C)O)NC(=O)[C@@H]2CCCN2C(=O)[C@H](CC(N)=O)NC(=O)[C@H](Cc2ccc(O)cc2)NC(=O)[C@@H](N)CSSC[C@@H](C(=O)O)NC1=O` (HELM PEPTIDE1{C.Y.N.P.T.T.Y.Q.L.C}$PEPTIDE1,PEPTIDE1,1:R3-10:R3$$$V2.0), the residual activity is 73%.

Turning to `CSCC[C@@H]1NC(=O)[C@H](CCC(N)=O)NC(=O)[C@H](Cc2ccc(O)cc2)NC(=O)[C@H]([C@@H](C)O)NC(=O)[C@H]([C@@H](C)O)NC(=O)[C@@H]2CCCN2C(=O)[C@H](CC(N)=O)NC(=O)[C@H](Cc2ccc(O)cc2)NC(=O)[C@@H](N)CSSC[C@@H](C(=O)O)NC(=O)[C@H](CC(=O)O)NC1=O` (HELM PEPTIDE1{C.Y.N.P.T.T.Y.Q.M.D.C}$PEPTIDE1,PEPTIDE1,1:R3-11:R3$$$V2.0), the residual activity came out at 80%.

For the compound `C[C@@H](O)[C@@H]1NC(=O)[C@H]([C@@H](C)O)NC(=O)[C@@H]2CCCN2C(=O)[C@H](CC(N)=O)NC(=O)[C@H](Cc2ccc(O)cc2)NC(=O)[C@@H](N)CSSC[C@@H](C(=O)O)NC(=O)[C@H](CCC(N)=O)NC(=O)[C@H](CCC(N)=O)NC(=O)[C@H](Cc2ccc(O)cc2)NC1=O` (HELM PEPTIDE1{C.Y.N.P.T.T.Y.Q.Q.C}$PEPTIDE1,PEPTIDE1,1:R3-10:R3$$$V2.0), the residual activity came to 73%.

On to `C[C@@H](O)[C@@H]1NC(=O)[C@H]([C@@H](C)O)NC(=O)[C@@H]2CCCN2C(=O)[C@H](CC(N)=O)NC(=O)[C@H](Cc2ccc(O)cc2)NC(=O)[C@@H](N)CSSC[C@@H](C(=O)O)NC(=O)[C@H](CC[S+](C)[O-])NC(=O)[C@H](CCC(N)=O)NC(=O)[C@H](Cc2ccc(O)cc2)NC1=O` (stereo partly drawn) (HELM PEPTIDE1{C.Y.N.P.T.T.Y.Q.[CS(=O)CC[C@H](N[*:1])C(=O)[*:2]].C}$PEPTIDE1,PEPTIDE1,1:R3-10:R3$$$V2.0), for which the residual activity worked out at 73%.

Regarding `CCCC[C@@H]1NC(=O)[C@H](CCC(N)=O)NC(=O)[C@H](Cc2ccc(O)cc2)NC(=O)[C@H]([C@@H](C)O)NC(=O)[C@H]([C@@H](C)O)NC(=O)[C@@H]2CCCN2C(=O)[C@H](CC(N)=O)NC(=O)[C@H](Cc2ccc(O)cc2)NC(=O)[C@@H](N)CSSC[C@@H](C(=O)O)NC1=O` (HELM PEPTIDE1{C.Y.N.P.T.T.Y.Q.[Nle].C}$PEPTIDE1,PEPTIDE1,1:R3-10:R3$$$V2.0), the residual activity came out at 73%.

`CSCC[C@@H]1NC(=O)[C@H](CCC(N)=O)NC(=O)[C@H](Cc2ccc(O)cc2)NC(=O)[C@H]([C@@H](C)O)NC(=O)[C@H]([C@@H](C)O)NC(=O)[C@@H]2CCCN2C(=O)[C@H](CC(N)=O)NC(=O)[C@H](Cc2ccc(O)cc2)NC(=O)[C@@H](NC(=O)[C@@H](N)CCSC)CSSC[C@@H](C(=O)O)NC1=O` (HELM PEPTIDE1{M.C.Y.N.P.T.T.Y.Q.M.C}$PEPTIDE1,PEPTIDE1,2:R3-11:R3$$$V2.0): the residual activity came out at 64%.

The target is the same in a further assay. The assay is described as follows: Inhibition of human recombinant EGF receptor dimerization expressed in A431 cells at 10 uM after 10 mins by immunoblotting analysis relative to control. The assay is classed as cell-based. The following applies: A-431. Put shortly:
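Confluent A431 cells were solubilized in 20 mM HEPES pH 7.4 with 1% Triton X-100, 10% glycerol, 1 mM EGTA and 1 mM PMSF, and the extract was spun at 250,000×g. Supernatant at 2 µg/µL protein was pre-treated 60 min with 10 µM peptide, then given 0.21 µM human EGF for 10 min. Cross-linking was with 1 mM BS³ for 10 min, quenched with glycine. Dimer and monomer were resolved by SDS-PAGE and anti-EGFR immunoblot, with ECL quantification. Dimer without peptide was set to 1.0; mean ± SD of at least three experiments in duplicate.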
As for `CSCC[C@@H]1NC(=O)[C@H](CCC(N)=O)NC(=O)[C@H](Cc2ccc(O)cc2)NC(=O)[C@H]([C@@H](C)O)NC(=O)[C@H]([C@@H](C)O)NC(=O)[C@@H]2CCCN2C(=O)[C@H](CC(N)=O)NC(=O)[C@H](C)NC(=O)[C@@H](N)CSSC[C@@H](C(=O)O)NC1=O` (HELM PEPTIDE1{C.A.N.P.T.T.Y.Q.M.C}$PEPTIDE1,PEPTIDE1,1:R3-10:R3$$$V2.0), the inhibition result is “inactive”.

Consider `CSCC[C@@H]1NC(=O)[C@H](CCC(N)=O)NC(=O)[C@H](Cc2ccc(O)cc2)NC(=O)[C@H]([C@@H](C)O)NC(=O)[C@H]([C@@H](C)O)NC(=O)[C@@H]2CCCN2C(=O)[C@H](CC(N)=O)NC(=O)[C@H](Cc2ccc(O)cc2)NC(=O)[C@H](CC(C)C)NC(=O)[C@H](CCSC)NC(=O)[C@H](CC(C)C)NC(=O)[C@@H](N)CSSC[C@@H](C(=O)O)NC(=O)[C@H](CCC(=O)O)NC(=O)[C@@H]2CCCN2C(=O)[C@H](C(C)C)NC(=O)[C@H](CC(=O)O)NC1=O` (HELM PEPTIDE1{C.L.M.L.Y.N.P.T.T.Y.Q.M.D.V.P.E.C}$PEPTIDE1,PEPTIDE1,1:R3-17:R3$$$V2.0), for which the inhibition result is “Active”.

Regarding `CSCC[C@@H]1NC(=O)[C@H](CCC(N)=O)NC(=O)[C@H](Cc2ccc(O)cc2)NC(=O)[C@H]([C@@H](C)O)NC(=O)[C@H]([C@@H](C)O)NC(=O)[C@@H]2CCCN2C(=O)[C@H](CC(N)=O)NC(=O)[C@H](Cc2ccc(O)cc2)NC(=O)[C@H](CC(C)C)NC(=O)[C@H](CCSC)NC(=O)[C@@H](N)CSSC[C@@H](C(=O)O)NC(=O)[C@H](C(C)C)NC(=O)[C@H](CC(=O)O)NC1=O` (HELM PEPTIDE1{C.M.L.Y.N.P.T.T.Y.Q.M.D.V.C}$PEPTIDE1,PEPTIDE1,1:R3-14:R3$$$V2.0), the inhibition entry was “Active”.

Regarding `CSCC[C@@H]1NC(=O)[C@H](CCC(N)=O)NC(=O)[C@H](Cc2ccc(O)cc2)NC(=O)[C@H]([C@@H](C)O)NC(=O)[C@H]([C@@H](C)O)NC(=O)[C@@H]2CCCN2C(=O)[C@H](CC(N)=O)NC(=O)[C@H](Cc2ccc(O)cc2)NC(=O)[C@H](CC(C)C)NC(=O)[C@H](CCSC)NC(=O)[C@H](CC(C)C)NC(=O)[C@@H]2CCCN2C(=O)[C@@H]2CCCN2C(=O)[C@@H](N)CSSC[C@@H](C(=O)O)NC(=O)CNC(=O)[C@H](CCC(=O)O)NC(=O)[C@@H]2CCCN2C(=O)[C@H](C(C)C)NC(=O)[C@H](CC(=O)O)NC1=O` (HELM PEPTIDE1{C.P.P.L.M.L.Y.N.P.T.T.Y.Q.M.D.V.P.E.G.C}$PEPTIDE1,PEPTIDE1,1:R3-20:R3$$$V2.0), the inhibition entry is “Active”.

In the case of `C[C@@H](O)[C@@H]1NC(=O)[C@H]([C@@H](C)O)NC(=O)[C@@H]2CCCN2C(=O)[C@H](CC(N)=O)NC(=O)[C@H](Cc2ccc(O)cc2)NC(=O)[C@@H](N)CSSC[C@@H](C(=O)N[C@@H](CC(=O)O)C(=O)O)NC(=O)[C@H](CCC(N)=O)NC(=O)[C@H](Cc2ccc(O)cc2)NC1=O` (HELM PEPTIDE1{C.Y.N.P.T.T.Y.Q.C.D}$PEPTIDE1,PEPTIDE1,1:R3-9:R3$$$V2.0), the inhibition result is “inactive”.

In the case of `CSCC[C@@H]1NC(=O)[C@H](CCC(N)=O)NC(=O)[C@H](Cc2ccc(O)cc2)NC(=O)[C@H]([C@@H](C)O)NC(=O)[C@H]([C@@H](C)O)NC(=O)[C@@H]2CCCN2C(=O)[C@H](CC(N)=O)NC(=O)[C@H](Cc2ccc(O)cc2)NC(=O)[C@@H](N)CSSC[C@@H](C(=O)N[C@H](C(=O)N[C@@H](CC(N)=O)C(=O)N2CCC[C@H]2C(=O)N[C@@H](CCC(=O)O)C(=O)O)C(C)C)NC1=O` (HELM PEPTIDE1{C.Y.N.P.T.T.Y.Q.M.C.V.N.P.E}$PEPTIDE1,PEPTIDE1,1:R3-10:R3$$$V2.0), the inhibition entry is “inactive”.

Regarding `CSCC[C@@H]1NC(=O)[C@H](CCC(N)=O)NC(=O)[C@H](Cc2ccc(O)cc2)NC(=O)[C@H]([C@@H](C)O)NC(=O)[C@H]([C@@H](C)O)NC(=O)[C@@H]2CCCN2C(=O)[C@H](CC(N)=O)NC(=O)[C@H](Cc2ccc(O)cc2)NC(=O)[C@@H](N)CSSC[C@@H](C(=O)N[C@H](C(=O)N[C@@H](CC(N)=O)C(=O)O)C(C)C)NC1=O` (HELM PEPTIDE1{C.Y.N.P.T.T.Y.Q.M.C.V.N}$PEPTIDE1,PEPTIDE1,1:R3-10:R3$$$V2.0), the inhibition result was “inactive”.

Take `CSCC[C@@H]1NC(=O)[C@H](CCC(N)=O)NC(=O)[C@H](Cc2ccc(O)cc2)NC(=O)[C@H]([C@@H](C)O)NC(=O)[C@H]([C@@H](C)O)NC(=O)[C@@H]2CCCN2C(=O)[C@H](CC(N)=O)NC(=O)[C@H](Cc2ccc(O)cc2)NC(=O)[C@@H](N)CSSC[C@@H](C(=O)N[C@H](C(=O)O)C(C)C)NC1=O` (HELM PEPTIDE1{C.Y.N.P.T.T.Y.Q.M.C.V}$PEPTIDE1,PEPTIDE1,1:R3-10:R3$$$V2.0): the inhibition entry is “inactive”.

On to `CC(C)C[C@H](N)C(=O)N[C@H]1CSSC[C@@H](C(=O)N[C@@H](CC(=O)O)C(=O)O)NC(=O)[C@H](CCC(N)=O)NC(=O)[C@H](Cc2ccc(O)cc2)NC(=O)[C@H]([C@@H](C)O)NC(=O)[C@H]([C@@H](C)O)NC(=O)[C@@H]2CCCN2C(=O)[C@H](CC(N)=O)NC1=O` (HELM PEPTIDE1{L.C.N.P.T.T.Y.Q.C.D}$PEPTIDE1,PEPTIDE1,2:R3-9:R3$$$V2.0), for which the inhibition result was “inactive”.
